From ChEMBL document CHEMBL4359928, “Scaffold Morphing To Identify Novel DprE1 Inhibitors with Antimycobacterial Activity” (ACS Med Chem Lett, 2019)
In brackets after ≈: the same amount, converted by molar mass.

Tests used:
[1] = system: Mycobacterium tuberculosis; assay: Antimycobacterial activity against Mycobacterium tuberculosis H37Rv assessed as reduction in bacterial cell growth by resazurin reduction method; format: functional
[2] = Inhibition of DprE1 in Mycobacterium tuberculosis
[3] = system: Mycobacterium tuberculosis; assay: Bactericidal activity against Mycobacterium tuberculosis; format: functional
[4] = system: Mycobacterium tuberculosis; assay: Bactericidal activity against Mycobacterium tuberculosis infected in mouse assessed as reduction in colony forming unit at 1 to 2 times of antimycobacterial MIC incubated for 10 days; format: functional
[5] = system: Mycobacterium tuberculosis; assay: Bactericidal activity against Mycobacterium tuberculosis infected in human THP1 cells assessed as reduction in colony forming unit at antimycobacterial MIC incubated for 7 days; format: functional
[6] = system: Mycolicibacterium smegmatis; assay: Antimycobacterial activity against Mycobacterium smegmatis mc2 155 assessed as reduction in bacterial cell growth by resazurin reduction method; format: functional
[7] = Tmax in mouse at MIC in presence of CYP pan inhibitor 1-aminobenzotriazole; format: ADME; conditions: in vivo
[8] = Lipophilicity, logD of compound; format: physicochemical; conditions: octanol/water
[9] = Aqueous solubility of DMSO-dried solid compounds; format: physicochemical; conditions: buffer
[10] = Protein binding in human plasma assessed as free fraction; format: ADME, cell-free
[11] = Permeability across apical to basolateral side in human Caco2 cells; format: ADME, cell-based; conditions: Caco-2, read-out: permeability
[12] = Permeability across basolateral to apical side in human Caco2 cells; format: ADME, cell-based; conditions: Caco-2, read-out: permeability
Cytochrome P450 1A2 = Cytochrome P450 1A2 (Homo sapiens, UniProt P05177); assay: Inhibition of CYP1A2 (unknown origin); format: ADME
Cytochrome P450 2C9 = Cytochrome P450 2C9 (Homo sapiens, UniProt P11712); assay: Inhibition of CYP2C9 (unknown origin); format: ADME
Cytochrome P450 2C19 = Cytochrome P450 2C19 (Homo sapiens, UniProt P33261); assay: Inhibition of CYP2C19 (unknown origin); format: ADME
Cytochrome P450 2D6 = Cytochrome P450 2D6 (Homo sapiens, UniProt P10635); assay: Inhibition of CYP2D6 (unknown origin); format: ADME
Cytochrome P450 3A4 = Cytochrome P450 3A4 (Homo sapiens, UniProt P08684); assay: Inhibition of CYP3A4 (unknown origin); format: ADME
[13] = target: Voltage-gated inwardly rectifying potassium channel KCNH2 (Homo sapiens, UniProt Q12809); assay: Inhibition of human ERG
[14] = Clearance in rat; format: ADME; conditions: in vivo
[15] = Oral bioavailability in rat; format: ADME, organism-based; conditions: in vivo
[16] = Cmax in BALB/c mouse infected with Mycobacterium tuberculosis H37Rv at 10 mg/kg, po administered for 4 weeks starting from day 28 post infection; format: ADME, organism-based; parameters: dose 10 mg/kg, route oral; conditions: in vivo
How it was run: (§1)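 Male BALB/c mice with chronic TB, aerosol-infected, given 10 or 30 mg/kg orally in multiple doses over a 4-week course that began 28 days post-infection. Plasma concentration–time profiles were taken from infected animals. PK parameters are reported as mean ± SD, n = 3.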

[17] = Tmax in BALB/c mouse infected with Mycobacterium tuberculosis H37Rv at 10 mg/kg, po administered for 4 weeks starting from day 28 post infection; format: ADME, organism-based; conditions: in vivo; how it was run: as §1
[18] = AUC (0 to infinity) in BALB/c mouse infected with Mycobacterium tuberculosis H37Rv at 10 mg/kg, po administered for 4 weeks starting from day 28 post infection; format: ADME, organism-based; parameters: dose 10 mg/kg, time infinity, route oral; conditions: in vivo; how it was run: as §1
[19] = Half life in BALB/c mouse infected with Mycobacterium tuberculosis H37Rv at 10 mg/kg, po administered for 4 weeks starting from day 28 post infection; format: ADME, organism-based; conditions: in vivo; how it was run: as §1
[20] = Cmax in BALB/c mouse infected with Mycobacterium tuberculosis H37Rv at 30 mg/kg, po administered for 4 weeks starting from day 28 post infection; format: ADME, organism-based; parameters: dose 30 mg/kg, route oral; conditions: in vivo; how it was run: as §1
[21] = Tmax in BALB/c mouse infected with Mycobacterium tuberculosis H37Rv at 30 mg/kg, po administered for 4 weeks starting from day 28 post infection; format: ADME, organism-based; conditions: in vivo; how it was run: as §1
[22] = AUC (0 to infinity) in BALB/c mouse infected with Mycobacterium tuberculosis H37Rv at 30 mg/kg, po administered for 4 weeks starting from day 28 post infection; format: ADME, organism-based; parameters: dose 30 mg/kg, route oral, time infinity; conditions: in vivo; how it was run: as §1
[23] = Half life in BALB/c mouse infected with Mycobacterium tuberculosis H37Rv at 30 mg/kg, po administered for 4 weeks starting from day 28 post infection; format: ADME, organism-based; conditions: in vivo; how it was run: as §1
[24] = system: Mycobacterium tuberculosis; assay: Antimycobacterial activity against Mycobacterium tuberculosis H37Rv infected in BALB/c mouse assessed as reduction in bacterial burden in mouse lung at 30 mg/kg, po administered for 4 weeks starting from day 28 post infection; format: functional
How it was run: (§2)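 Chronic TB model in BALB/c mice infected by the aerosol route. Oral treatment began 28 days post-infection and ran 4 weeks. Bacterial burden was read as log10 CFU in lungs and spleen.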

[25] = system: Mycobacterium tuberculosis; assay: Antimycobacterial activity against Mycobacterium tuberculosis H37Rv infected in BALB/c mouse assessed as reduction in bacterial burden in mouse spleen at 30 mg/kg, po administered for 4 weeks starting from day 28 post infection; format: functional; how it was run: as §2
[26] = Toxicity in BALB/c mouse infected with Mycobacterium tuberculosis H37Rv assessed as body weight loss at 10 to 30 mg/kg, po administered for 4 weeks starting from day 28 infection; format: organism-based; conditions: in vivo, 672 h
How it was run: (§3)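 Infected BALB/c mice received repeated oral dosing for 4 weeks in the chronic efficacy study. Adverse events were assessed as body weight loss, organ weight loss and gross pathology.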

[27] = Toxicity in BALB/c mouse infected with Mycobacterium tuberculosis H37Rv assessed as organ weight loss at 10 to 30 mg/kg, po administered for 4 weeks starting from day 28 infection; format: organism-based; conditions: in vivo, 672 h; how it was run: as §3
[28] = Toxicity in BALB/c mouse infected with Mycobacterium tuberculosis H37Rv assessed as gross pathology at 10 to 30 mg/kg, po administered for 4 weeks starting from day 28 infection; format: organism-based; conditions: in vivo, 672 h; how it was run: as §3
Bacillus subtilis = assay: Antibacterial activity against Bacillus subtilis; format: functional
[29] = system: Corynebacterium glutamicum; assay: Antibacterial activity against Corynebacterium glutamicum; format: functional
[30] = system: Corynebacterium pseudodiphtheriticum; assay: Antibacterial activity against Corynebacterium pseudodiphtheria; format: functional
[31] = system: Corynebacterium pseudotuberculosis; assay: Antibacterial activity against Corynebacterium pseudotuberculosis; format: functional
Enterococcus faecalis = assay: Antibacterial activity against Enterococcus faecalis; format: functional
Escherichia coli = assay: Antibacterial activity against Escherichia coli; format: functional
Listeria monocytogenes = assay: Antibacterial activity against Listeria monocytogenes; format: functional
Nocardia farcinica = assay: Antibacterial activity against Nocardia farcinica; format: functional
Proteus vulgaris = assay: Antibacterial activity against Proteus vulgaris; format: functional
Pseudomonas aeruginosa = assay: Antibacterial activity against Pseudomonas aeruginosa; format: functional
Pseudomonas putida = assay: Antibacterial activity against Pseudomonas putida; format: functional
Rhodococcus = assay: Antibacterial activity against Rhodococcus sps; format: functional
Prescottella equi = assay: Antibacterial activity against Rhodococcus equi; format: functional; conditions: Rhodococcus (subgen. Prescottella) equi
Staphylococcus aureus = assay: Antibacterial activity against Staphylococcus aureus; format: functional
[32] = Mycobacterium tuberculosis, H37Rv, read-out: MIC

Cytochrome P450 2D6, sequence (P10635 whole entry): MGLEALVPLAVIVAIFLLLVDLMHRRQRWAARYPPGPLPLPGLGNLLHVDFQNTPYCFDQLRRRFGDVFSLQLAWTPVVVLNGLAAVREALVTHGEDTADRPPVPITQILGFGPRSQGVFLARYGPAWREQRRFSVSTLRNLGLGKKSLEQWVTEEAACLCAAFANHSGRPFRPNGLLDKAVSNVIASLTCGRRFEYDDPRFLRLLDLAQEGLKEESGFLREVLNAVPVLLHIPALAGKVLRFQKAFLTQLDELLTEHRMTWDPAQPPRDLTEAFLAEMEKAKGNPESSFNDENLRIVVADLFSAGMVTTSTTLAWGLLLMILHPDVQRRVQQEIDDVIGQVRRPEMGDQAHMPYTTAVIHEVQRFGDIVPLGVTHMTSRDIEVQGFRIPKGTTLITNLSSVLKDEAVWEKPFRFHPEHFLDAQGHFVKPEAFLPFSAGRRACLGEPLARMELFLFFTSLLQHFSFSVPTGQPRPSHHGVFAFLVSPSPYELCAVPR
Cytochrome P450 2C19, sequence (P33261 whole entry): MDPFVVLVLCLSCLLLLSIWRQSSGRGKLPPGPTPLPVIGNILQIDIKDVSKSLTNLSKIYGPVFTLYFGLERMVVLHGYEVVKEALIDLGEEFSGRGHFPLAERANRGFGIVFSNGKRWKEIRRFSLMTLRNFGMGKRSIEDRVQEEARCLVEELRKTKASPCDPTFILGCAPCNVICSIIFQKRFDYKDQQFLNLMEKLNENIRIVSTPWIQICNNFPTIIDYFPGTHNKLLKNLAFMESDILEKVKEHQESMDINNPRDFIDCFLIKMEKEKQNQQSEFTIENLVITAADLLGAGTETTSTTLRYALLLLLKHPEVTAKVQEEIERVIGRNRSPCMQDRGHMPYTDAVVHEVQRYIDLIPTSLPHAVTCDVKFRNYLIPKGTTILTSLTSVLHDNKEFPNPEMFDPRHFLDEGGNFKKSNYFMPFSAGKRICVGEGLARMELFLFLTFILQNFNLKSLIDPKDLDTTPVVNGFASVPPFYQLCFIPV
Voltage-gated inwardly rectifying potassium channel KCNH2, sequence (Q12809 whole entry): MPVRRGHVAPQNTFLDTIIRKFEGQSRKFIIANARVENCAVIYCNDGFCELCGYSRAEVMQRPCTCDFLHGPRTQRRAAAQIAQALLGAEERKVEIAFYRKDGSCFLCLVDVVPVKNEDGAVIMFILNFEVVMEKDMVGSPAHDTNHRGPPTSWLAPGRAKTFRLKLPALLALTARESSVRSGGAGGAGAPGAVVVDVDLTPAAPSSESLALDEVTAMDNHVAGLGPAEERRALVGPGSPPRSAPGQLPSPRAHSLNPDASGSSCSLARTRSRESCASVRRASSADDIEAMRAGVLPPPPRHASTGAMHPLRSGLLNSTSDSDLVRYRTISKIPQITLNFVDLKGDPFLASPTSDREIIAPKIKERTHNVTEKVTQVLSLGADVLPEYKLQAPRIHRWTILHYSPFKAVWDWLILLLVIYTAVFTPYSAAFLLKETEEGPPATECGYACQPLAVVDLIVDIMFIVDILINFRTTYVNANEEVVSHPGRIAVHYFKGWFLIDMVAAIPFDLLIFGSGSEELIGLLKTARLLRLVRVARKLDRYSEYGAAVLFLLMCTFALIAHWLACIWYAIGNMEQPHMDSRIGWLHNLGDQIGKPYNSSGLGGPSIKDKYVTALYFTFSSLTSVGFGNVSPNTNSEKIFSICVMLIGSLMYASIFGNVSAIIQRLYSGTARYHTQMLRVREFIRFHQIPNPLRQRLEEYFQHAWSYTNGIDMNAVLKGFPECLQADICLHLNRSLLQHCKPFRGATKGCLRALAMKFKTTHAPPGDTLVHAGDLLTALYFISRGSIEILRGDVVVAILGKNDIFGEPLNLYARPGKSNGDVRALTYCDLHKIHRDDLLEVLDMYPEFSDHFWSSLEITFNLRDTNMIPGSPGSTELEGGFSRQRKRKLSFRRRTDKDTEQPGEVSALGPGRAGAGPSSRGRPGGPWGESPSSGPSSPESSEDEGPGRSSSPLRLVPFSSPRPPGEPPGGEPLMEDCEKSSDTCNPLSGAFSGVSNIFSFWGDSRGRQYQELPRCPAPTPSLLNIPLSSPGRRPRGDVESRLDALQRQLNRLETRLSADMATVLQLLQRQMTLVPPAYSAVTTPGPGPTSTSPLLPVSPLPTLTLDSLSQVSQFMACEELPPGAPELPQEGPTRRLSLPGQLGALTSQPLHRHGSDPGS
Cytochrome P450 1A2, sequence (P05177 whole entry): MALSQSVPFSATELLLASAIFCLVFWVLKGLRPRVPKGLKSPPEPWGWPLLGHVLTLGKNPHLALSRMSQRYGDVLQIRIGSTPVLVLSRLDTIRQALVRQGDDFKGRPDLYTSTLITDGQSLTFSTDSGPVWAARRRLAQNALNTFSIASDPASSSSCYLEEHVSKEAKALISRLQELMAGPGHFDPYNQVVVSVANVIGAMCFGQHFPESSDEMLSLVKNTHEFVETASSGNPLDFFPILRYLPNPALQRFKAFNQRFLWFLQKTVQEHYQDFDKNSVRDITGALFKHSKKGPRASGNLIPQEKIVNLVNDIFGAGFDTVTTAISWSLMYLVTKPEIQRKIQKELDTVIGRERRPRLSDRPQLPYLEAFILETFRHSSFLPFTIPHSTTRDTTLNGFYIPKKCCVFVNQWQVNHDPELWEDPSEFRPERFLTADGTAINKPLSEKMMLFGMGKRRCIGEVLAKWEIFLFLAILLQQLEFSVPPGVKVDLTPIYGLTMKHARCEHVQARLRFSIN
Cytochrome P450 2C9, sequence (P11712 whole entry): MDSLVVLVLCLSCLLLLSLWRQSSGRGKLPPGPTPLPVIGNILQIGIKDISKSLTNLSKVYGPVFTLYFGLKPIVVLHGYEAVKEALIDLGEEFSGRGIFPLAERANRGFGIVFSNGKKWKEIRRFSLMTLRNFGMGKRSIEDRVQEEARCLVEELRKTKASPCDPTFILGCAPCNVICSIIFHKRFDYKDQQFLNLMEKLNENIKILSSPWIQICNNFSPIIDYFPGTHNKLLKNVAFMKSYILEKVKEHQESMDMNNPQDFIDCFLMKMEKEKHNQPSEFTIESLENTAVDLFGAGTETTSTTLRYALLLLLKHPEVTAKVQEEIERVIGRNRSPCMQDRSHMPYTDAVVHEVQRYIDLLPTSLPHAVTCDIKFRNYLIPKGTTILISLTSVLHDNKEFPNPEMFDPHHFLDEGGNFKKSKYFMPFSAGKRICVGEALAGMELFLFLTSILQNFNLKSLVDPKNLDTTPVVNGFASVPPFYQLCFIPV
Cytochrome P450 3A4, sequence (P08684 whole entry): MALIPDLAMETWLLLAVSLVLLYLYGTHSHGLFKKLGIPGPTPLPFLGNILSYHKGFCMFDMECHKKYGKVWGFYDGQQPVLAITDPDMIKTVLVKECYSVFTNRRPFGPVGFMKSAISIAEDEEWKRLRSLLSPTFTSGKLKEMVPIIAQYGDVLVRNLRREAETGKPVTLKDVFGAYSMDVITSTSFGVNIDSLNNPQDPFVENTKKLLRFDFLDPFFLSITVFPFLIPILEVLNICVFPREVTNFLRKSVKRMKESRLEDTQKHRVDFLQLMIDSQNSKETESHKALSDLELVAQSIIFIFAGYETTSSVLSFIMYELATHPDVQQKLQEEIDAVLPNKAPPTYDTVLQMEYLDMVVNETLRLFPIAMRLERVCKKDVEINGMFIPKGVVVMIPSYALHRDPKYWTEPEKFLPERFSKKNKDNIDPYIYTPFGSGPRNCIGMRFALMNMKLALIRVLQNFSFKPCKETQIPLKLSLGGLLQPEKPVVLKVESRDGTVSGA

COc1cc(C(=O)NCC(F)F)c2ncn(Cc3ncnc(OC(F)F)c3C)c2c1
MIC [1, 32]: < 0.39 µM
IC50 [2]: 5 nM

COc1ncnc(Cn2cnc3c(C(=O)NCCF)cccc32)c1C
MIC [1, 32]: 1.56 to 3.12 µM (≈ 0.536 to 1.07 µg/mL)
IC50 [2]: 34 nM
MBC [3]: 1.56 µM (≈ 0.536 µg/mL)
Activity [4]: >3 log10CFU
Activity [5]: 1 log10CFU
MIC [6]: 0.78 to 1.56 µM (≈ 0.268 to 0.536 µg/mL)
Tmax [7]: 6 to 10 h
logD [8]: 1.9
solubility [9]: 152 µM (≈ 52.2 µg/mL)
fraction unbound [10]: 0.32
Papp A→B [11]: 37 ×10⁻⁶ cm/s
Papp B→A [12]: 14 ×10⁻⁶ cm/s
IC50 (Cytochrome P450 1A2): > 50000 nM
IC50 (Cytochrome P450 2C9): > 50000 nM
IC50 (Cytochrome P450 2C19): > 50000 nM
IC50 (Cytochrome P450 2D6): > 50000 nM
IC50 (Cytochrome P450 3A4): > 50000 nM
IC50 [13]: > 33000 nM
clearance [14]: 48 mL/min/kg
bioavailability [15]: 114%
Cmax [16]: 5.1 µM
Tmax [17]: 2 h
AUC(0-inf) [18]: 13.5 µM·h
half-life [19]: 4.5 h
Cmax [20]: 18.3 µM
Tmax [21]: 3 h
AUC(0-inf) [22]: 78.6 µM·h
half-life [23]: 5.9 h
Activity [24]: 1.5 log10CFU
Activity [25]: 1 log10CFU
Activity [26]: Non-Toxic
Activity [27]: Non-Toxic
Activity [28]: Non-Toxic
MIC (Bacillus subtilis): > 200 µM
MIC [29]: > 200 µM
MIC [30]: > 200 µM
MIC [31]: > 200 µM
MIC (Enterococcus faecalis): > 200 µM
MIC (Escherichia coli): > 200 µM
MIC (Listeria monocytogenes): > 200 µM
MIC (Nocardia farcinica): > 200 µM
MIC (Proteus vulgaris): > 200 µM
MIC (Pseudomonas aeruginosa): > 200 µM
MIC (Pseudomonas putida): > 200 µM
MIC (Rhodococcus): > 200 µM
MIC (Prescottella equi): > 200 µM
MIC (Staphylococcus aureus): > 200 µM

CO[C@H]1/C=C/O[C@@]2(C)Oc3c(C)c(O)c4c(O)c(c(/C=N/N5CCN(C)CC5)c(O)c4c3C2=O)NC(=O)/C(C)=C\C=C\[C@H](C)[C@H](O)[C@@H](C)[C@@H](O)[C@@H](C)[C@H](OC(C)=O)[C@@H]1C [RIFAMPIN]
MIC [1, 32]: 0.01 µM (≈ 0.00823 µg/mL)

NNC(=O)c1ccncc1 [ISONIAZID]
MIC [1, 32]: 0.44 µM (≈ 0.0603 µg/mL)

COc1cc(C(=O)NCCF)c2ncn(Cc3ncnc(OC)c3C)c2c1
MIC [1, 32]: < 0.39 µM
IC50 [2]: 5 nM

COc1cc(C(=O)NCCF)c2ncn(Cc3ncnc(N(C)C)c3C)c2c1
MIC [1, 32]: < 0.39 µM
IC50 [2]: 16 nM
logD [8]: 2 to 2.1
solubility [9]: > 1000 µM
fraction unbound [10]: 0.31
Papp A→B [11]: 26 ×10⁻⁶ cm/s
Papp B→A [12]: 22 ×10⁻⁶ cm/s
IC50 (Cytochrome P450 1A2): > 50000 nM
IC50 (Cytochrome P450 2C9): > 50000 nM
IC50 (Cytochrome P450 2C19): > 50000 nM
IC50 (Cytochrome P450 2D6): > 50000 nM
IC50 (Cytochrome P450 3A4): > 50000 nM
IC50 [13]: > 33000 nM

COc1cc(C(=O)NCC(F)F)c2ncn(Cc3ncnc(N(C)C)c3C)c2c1
MIC [1, 32]: < 0.39 µM
IC50 [2]: 9 nM

COc1ncnc(Cn2cc(C(=O)NCCO)c3ncc(C)cc32)c1C [TBA-7371]
MIC [1]: 0.78 µM (≈ 0.277 µg/mL)
MBC [3]: 1.56 µM (≈ 0.554 µg/mL)
clearance [14]: 27 mL/min/kg

C[C@H]1COC2(CCN(c3nc(=O)c4cc(C(F)(F)F)cc([N+](=O)[O-])c4s3)CC2)O1 [BTZ-043]
MIC [1, 32]: 0.003 to 0.006 µM (≈ 0.00129 to 0.00259 µg/mL)

Cc1cc(C(=O)NCC(F)F)c2ncn(Cc3ncnc(N(C)C)c3C)c2c1
MIC [1, 32]: < 0.39 µM
IC50 [2]: 4 nM

Cc1cc(C(=O)NCCF)c2ncn(Cc3ncnc(N(C)C)c3C)c2c1
MIC [1, 32]: < 0.39 µM
IC50 [2]: 9 nM

COc1ncnc(Cn2cnc3c(C(=O)NCCF)cc(C)cc32)c1C
MIC [1, 32]: 0.78 µM (≈ 0.279 µg/mL)
IC50 [2]: 8 nM

Cc1cc(C(=O)NCCF)c2ncn(Cc3ncnc(OC(F)F)c3C)c2c1
MIC [1, 32]: < 0.39 µM
IC50 [2]: 16 nM
